Source: PMC10061536 (ACS Omega, 2023)

Tests used:
[1] = target: Bovine serum albumin (BSA)-glucose model (Bos taurus, UniProt P02769); experiment: In vitro anti-glycation assay, BSA-glucose model; assay type: biochemical; conditions: read-out: % age antiglycation inhibition
How it was run: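 Glycation is read by measuring the fluorescence of glycated products on a spectrofluorometer.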

[2] = DPPH radical scavenging assay; conditions: for IC50: read-out: IC50 (mM ± SEM), DPPH scavenged by 50%; for percentage antioxidant potential: at tested concentrations, IC50 not calculated
How it was run: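 Radical scavenging of DPPH by the test compound, with ascorbic acid as the reference.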

α-amylase = experiment: α-Amylase inhibition assay; assay type: biochemical; conditions: for IC50: read-out: IC50 ± SEM, α-amylase inhibition

Bovine serum albumin (BSA)-glucose model, sequence (P02769 25-607): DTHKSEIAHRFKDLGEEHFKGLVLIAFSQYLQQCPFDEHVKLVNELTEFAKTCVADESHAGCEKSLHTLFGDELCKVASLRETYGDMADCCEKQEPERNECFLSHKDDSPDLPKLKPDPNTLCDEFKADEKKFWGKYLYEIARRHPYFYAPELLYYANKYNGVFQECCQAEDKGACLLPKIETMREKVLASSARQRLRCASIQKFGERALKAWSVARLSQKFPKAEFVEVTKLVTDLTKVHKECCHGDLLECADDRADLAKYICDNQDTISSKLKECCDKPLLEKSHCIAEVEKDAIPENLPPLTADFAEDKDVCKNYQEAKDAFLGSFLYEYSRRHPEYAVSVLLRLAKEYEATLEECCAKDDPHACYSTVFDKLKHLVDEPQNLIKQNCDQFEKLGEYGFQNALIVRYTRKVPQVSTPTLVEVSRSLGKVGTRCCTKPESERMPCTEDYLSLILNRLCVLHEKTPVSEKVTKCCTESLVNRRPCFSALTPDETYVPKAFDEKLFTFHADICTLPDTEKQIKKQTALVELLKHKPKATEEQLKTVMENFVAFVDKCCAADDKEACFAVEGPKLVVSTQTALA

Compound | inhibition at 100 ppm [1] [%] | inhibition at 200 ppm [1] [%] | inhibition at 400 ppm [1] [%] | inhibition at 600 ppm [1] [%] | inhibition at 800 ppm [1] [%] | inhibition at 1000 ppm [1] [%] | IC50 [2] [mM] | % age α-amylase inhibition (α-amylase; 1 μM) [%] | % age α-amylase inhibition (α-amylase; 5 μM) [%] | % age α-amylase inhibition (α-amylase; 10 μM) [%] | IC50 (α-amylase) [µM] | % age antioxidant potential ([2]; 3 mM) [%] | % age antioxidant potential ([2]; 6 mM) [%] | % age antioxidant potential ([2]; 9 mM) [%] | % age antioxidant potential ([2]; 12 mM) [%] | % age antioxidant potential ([2]; 15 mM) [%] | percentage antioxidant potential [2]
Oc1ccc(Cl)cc1C=NNc1nc(-c2ccc(F)cc2)cs1 [3h, 4-Chloro-2-((2-(4-(4-fluorophenyl)thiazol-2-yl)hydrazinylidene)methyl)phenol] | 50.9 | 56.5 | 65.5 | 68.4 | 69 | 70.7 |  | 55.89 | 69.05 | 82.47 | 5.14 ± 0.03 | 0.00 | 0.00 | 0.00 | 8.78 | 23.25 | less than 50%
CC(=NNc1nc(-c2ccc(F)cc2)cs1)c1cccc(Br)c1 [3f, 2-(2-(1-(3-Bromophenyl)ethylidene)hydrazinyl)-4-(4-fluorophenyl)thiazole] | 84.1 | 86.7 | 87.3 | 88 | 90.4 | 91.3 |  | 34.92 | 51.68 | 62.28 | 6.88 ± 0.16 | 0.00 | 0.00 | 19.48 | 28.70 | 40.73 | less than 50%
CCOc1ccccc1C=NNc1nc(-c2ccc(F)cc2)cs1 [3j, 2-(2-(2-Ethoxybenzylidene)hydrazinyl)-4-(4-fluorophenyl)thiazole] | 52.3 | 61.5 | 66.5 | 70.3 | 76.2 | 79.2 | 8.33 ± 0.08 | 29.58 | 42.23 | 54.03 | 8.07 ± 0.12 | 18.18 | 45.90 | 62.07 | 75.45 | 78.51 | 
Cc1ccc(C=NNc2nc(-c3ccc(F)cc3)cs2)c(Br)c1 [3b, 2-(2-(2-Bromo-4-methylbenzylidene)hydrazinyl)-4-(4-fluorophenyl)thiazole] | 81.2 | 84.6 | 85.2 | 86.2 | 86.8 | 87.5 | 11.3 ± 0.14 | 31.95 | 51.54 | 62.71 | 6.87 ± 0.01 | 8.77 | 23.69 | 36.38 | 53.65 | 69.82 | 
C[C@H]1O[C@H](O[C@H]2[C@H](O)[C@@H](O)[C@@H](O[C@H]3[C@H](O)[C@@H](O)C(O)O[C@@H]3CO)O[C@@H]2CO)[C@H](O)[C@@H](O)[C@@H]1N[C@H]1C=C(CO)[C@@H](O)[C@H](O)[C@H]1O (stereo partly drawn) [acarbose, reference compound] |  |  |  |  |  |  |  | 53.42 | 66.81 | 74.77 |  |  |  |  |  |  | 
O=C1O[C@H]([C@@H](O)CO)C(O)=C1O [ascorbic acid, reference compound] |  |  |  |  |  |  | 7.18 ± 0.01 |  |  |  |  | 52.34 | 61.01 | 74.41 | 81.85 | 84.92 | 

Continued, in another order:

inhibition at 100 ppm [1] [%] | inhibition at 200 ppm [1] [%] | inhibition at 400 ppm [1] [%] | inhibition at 600 ppm [1] [%] | inhibition at 800 ppm [1] [%] | inhibition at 1000 ppm [1] [%] | IC50 [2] [mM] | % age α-amylase inhibition (α-amylase; 1 μM) [%] | % age α-amylase inhibition (α-amylase; 5 μM) [%] | % age α-amylase inhibition (α-amylase; 10 μM) [%] | IC50 (α-amylase) [µM] | Compound | % age antioxidant potential ([2]; 3 mM) [%] | % age antioxidant potential ([2]; 6 mM) [%] | % age antioxidant potential ([2]; 9 mM) [%] | % age antioxidant potential ([2]; 12 mM) [%] | % age antioxidant potential ([2]; 15 mM) [%] | percentage antioxidant potential [2]
79.3 | 81 | 82.1 | 83 | 85.8 | 87.8 | 13.86 ± 0.04 | 51.64 | 64.48 | 71.83 | 5.77 ± 0.05 | Fc1ccc(-c2csc(NN=Cc3cccs3)n2)cc1 [3n, 4-(4-Fluorophenyl)-2-(2-(thiophen-2-ylmethylene)hydrazinyl)thiazole] | 0.00 | 12.72 | 30.39 | 45.47 | 59.36 | 
68.7 | 69.7 | 70.7 | 71.8 | 72.8 | 73.7 |  | 30.06 | 41.20 | 57.45 | 7.77 ± 0.01 | Cc1ccc(C=NNc2nc(-c3ccc(F)cc3)cs2)o1 [3e, 4-(4-Fluorophenyl)-2-(2-((5-methylfuran-2-yl)methylene)hydrazinyl)thiazole] | 0.00 | 8.26 | 19.32 | 44.74 | 49.04 | less than 50%
87.4 | 87.9 | 89 | 89.5 | 90.9 | 92.3 | 10.68 ± 0.08 | 36.97 | 49.93 | 62.35 | 6.92 ± 0.12 | Fc1ccc(-c2csc(NN=Cc3ccc(C(F)(F)F)cc3)n2)cc1 [3d, 4-(4-Fluorophenyl)-2-(2-(4-(trifluoromethyl)benzylidene)hydrazinyl)thiazole] | 23.48 | 34.45 | 45.32 | 56.39 | 63.78 | 
76.8 | 78.8 | 82.5 | 84 | 86.1 | 88.8 |  | 42.76 | 52.79 | 63.94 | 6.66 ± 0.13 | Fc1ccc(-c2csc(NN=Cc3ccc[nH]3)n2)cc1 [3m, 2-(2-((1H-Pyrrol-2-yl)methylene)hydrazinyl)-4-(4-fluorophenyl)thiazole] | 0.00 | 0.00 | 0.00 | 15.13 | 31.05 | less than 50%
87.4 | 87.9 | 88.8 | 89.2 | 90 | 91.6 |  | 47.84 | 57.72 | 70.90 | 6.03 ± 0.04 | Fc1ccc(-c2csc(NN=Cc3ccccc3C(F)(F)F)n2)cc1 [3k, 4-(4-Fluorophenyl)-2-(2-(2-(trifluoromethyl)benzylidene)hydrazinyl)thiazole] | 0.00 | 14.08 | 21.05 | 30.92 | 48.28 | less than 50%
